Experimental findings from BindingDB's records for doi:10.1021/np800732n (National Cancer Institute-Frederick, 2010) are described below.

The target in this assay is Transcription factor Jun (Homo sapiens, UniProt P05412). The assay is described as follows: Inhibition of TPA-induced AP1 transfected in HEK293 cells assessed as inhibition of […] reporter activity treated 1 hr before TPA stimulation measured after 18 hrs by luciferase reporter gene assay. Put shortly: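 HEK293 cells were grown in DMEM with 10% FBS at 37 °C and 5% CO2. They were transiently transfected with a luciferase reporter (0.1 µg/well); reporters were AP-1 (four TRE consensus copies from GCN4), NF-κB (five responsive-element copies) or SRE. After 24 h, medium went to DMEM with 0.2% FBS. Cells were pretreated 1 h with compound or DMSO, then given TPA 10 ng/mL for 18 h. Firefly luciferase was read from passive-lysis lysates, TPA alone = 100%, in quadruplicate.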
Sequence of Transcription factor Jun (P05412 whole entry): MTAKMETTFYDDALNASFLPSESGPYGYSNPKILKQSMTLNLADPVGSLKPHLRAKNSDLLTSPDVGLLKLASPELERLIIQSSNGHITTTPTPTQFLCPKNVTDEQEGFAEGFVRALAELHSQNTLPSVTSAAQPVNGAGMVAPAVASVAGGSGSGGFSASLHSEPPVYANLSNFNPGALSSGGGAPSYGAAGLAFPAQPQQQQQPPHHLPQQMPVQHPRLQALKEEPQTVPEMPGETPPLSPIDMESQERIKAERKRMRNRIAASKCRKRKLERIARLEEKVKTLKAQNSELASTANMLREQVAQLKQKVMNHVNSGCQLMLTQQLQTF
In general terms: A reporter such as luciferase makes a cellular process visible.
Turning to `CCC(C)C(=O)O[C@H]1C(=O)O[C@@H]2C[C@H]3C(C)CC(=O)C(=O)[C@]3(C)[C@H]3[C@]4(O)OC[C@]32[C@@H]1[C@@H](C)[C@H]4O` (stereo partly drawn), the IC50 worked out at 32 nM.

Turning to `CC(C)=CC(=O)O[C@@H]1[C@H]2C(C)=C[C@H](O)[C@@H](O)[C@]2(C)[C@H]2[C@]3(O)OC[C@@]24[C@@H]1OC(=O)C[C@H]4[C@@H](C)[C@H]3O` [6R-senecionylchaparrin], the IC50 came out at 71 nM. `CC[C@](C)(O)C(=O)O[C@H]1C(=O)O[C@@H]2C[C@H]3C(C)CC(=O)C(=O)[C@]3(C)[C@H]3[C@@]4(O)OC[C@]32[C@@H]1[C@@H](C)[C@H]4O` (stereo partly drawn) [NSC-14975]: the IC50 was 40 nM.

The term IC50 denotes the concentration that inhibits the measured activity by half.
